Results from ChEMBL document CHEMBL1130315 (J Med Chem, 1997).

Legend:
[1] = biological target: Sodium-dependent dopamine transporter (Rattus norvegicus) (UniProt P23977); assay: Binding constant(Bmax) of [3H]WIN-35428 at saturation in rat caudate-putamen tissue pre-incubated in buffer (Dopamine transporter); assay type: tissue-based
Outline: (§1)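 Rat caudate-putamen homogenate in Krebs-HEPES buffer pH 7.4, preincubated 1 h on ice with buffer alone, 100 nM or 10 μM ligand, then washed by two centrifugations. Twelve-point saturation with 0.1–25 nM [3H]WIN 35,428, 1 h on ice; filtration. Bmax and KD fitted by nonlinear least squares across replicate experiments, with standard errors; protein by modified Lowry.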

[2] = biological target: Sodium-dependent dopamine transporter (Rattus norvegicus) (UniProt P23977); assay: Binding constant(Bmax) of [3H]WIN-35428 at saturation in rat caudate-putamen tissue pre-incubated in buffer at 10 uM (Dopamine transporter); assay type: tissue-based; outline: as §1
Sigma 2 receptor = assay: Binding affinity was evaluated using [3H]-DTG binding to sigma-2 receptor from rat liver
Outline: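 Rat liver membranes (male Sprague-Dawley), 160 μg protein, with 5 nM [3H]DTG plus 1 μM dextrallorphan to mask σ1 sites; 50 mM Tris-HCl pH 8.0, 120 min at 25 °C. Nonspecific binding with 10 μM haloperidol; filtration on poly(ethylenimine)-soaked glass fiber filters, scintillation counting.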

[3] = biological target: Sodium-dependent dopamine transporter (Rattus norvegicus) (UniProt P23977); assay: Binding constant(Bmax) of [3H]WIN-35428 at saturation in rat caudate-putamen tissue preincubated in buffer at 100 nM (Dopamine transporter); assay type: tissue-based; outline: as §1
[4] = biological target: Sodium-dependent dopamine transporter (Rattus norvegicus, UniProt P23977); assay: Binding affinity was evaluated using [3H]WIN-35428 binding to dopamine transporter (DAT) in rat caudate-putamen; assay type: tissue-based
Sodium-dependent dopamine transporter, sequence (P23977 whole entry): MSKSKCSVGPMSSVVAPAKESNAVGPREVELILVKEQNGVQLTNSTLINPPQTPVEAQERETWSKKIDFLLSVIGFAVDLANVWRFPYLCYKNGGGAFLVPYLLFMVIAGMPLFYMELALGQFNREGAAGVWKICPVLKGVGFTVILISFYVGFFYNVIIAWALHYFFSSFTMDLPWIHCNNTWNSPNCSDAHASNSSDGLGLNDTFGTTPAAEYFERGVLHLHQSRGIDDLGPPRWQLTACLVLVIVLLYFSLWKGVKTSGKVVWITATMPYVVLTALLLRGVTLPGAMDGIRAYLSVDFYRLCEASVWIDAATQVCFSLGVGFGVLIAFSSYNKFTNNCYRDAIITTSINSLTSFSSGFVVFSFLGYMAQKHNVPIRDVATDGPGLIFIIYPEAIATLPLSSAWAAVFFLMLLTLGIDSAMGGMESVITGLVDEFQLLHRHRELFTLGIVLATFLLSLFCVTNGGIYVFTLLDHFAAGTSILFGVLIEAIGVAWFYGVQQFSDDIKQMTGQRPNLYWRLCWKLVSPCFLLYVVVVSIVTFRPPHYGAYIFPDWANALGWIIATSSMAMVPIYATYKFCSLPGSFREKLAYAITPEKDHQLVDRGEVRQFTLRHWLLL

Sodium-dependent dopamine transporter (Rattus norvegicus), sequence (P23977 whole entry): as above

| Structure (SMILES) | Bmax (fM (mg of protein)-1) [1] | Bmax (fM (mg of protein)-1) [2] | IC50 (Sigma 2 receptor) [nM] | Bmax (fM (mg of protein)-1) [3] | IC50 [4] [nM] |
| --- | --- | --- | --- | --- | --- |
| CC1CN(CCCn2c3ccccc3c3ccccc32)CC(C)N1CCCCCCN=C=S (stereo not drawn) | 537 | 6.65 | 211 | 167 |  |
| C[C@@H]1CN(CCCn2c3ccccc3c3ccccc32)C[C@H](C)N1 [RIMCAZOLE] |  |  | 386 |  | 57.6 |
| CC1CN(CCCn2c3ccccc3c3cc(N=C=S)ccc32)CC(C)N1C (stereo not drawn) |  |  |  |  | 1330 |
| C[C@H]1CN(CCCn2c3ccccc3c3ccccc32)C[C@H](C)N1C |  |  | 294 |  | 244 |
| CC1CN(CCCn2c3ccccc3c3ccccc32)CC(C)N1CCN=C=S (stereo not drawn) |  |  | 1440 |  | 1250 |
| CC1CN(CCCn2c3ccccc3c3ccccc32)CC(C)N1CCCN=C=S (stereo not drawn) |  |  | 877 |  | 523 |
